The text below walks through data of ChEMBL document CHEMBL1914431, “Discovery of a novel series of nonacidic benzofuran EP1 receptor antagonists” (Bioorg Med Chem Lett, 2011).

The structures appear in SMILES notation. ≈ marks a conversion by molar mass, not a printed value. Calls of active or inactive are those of the source. A value given as a limit tells only on which side of the number the result lay.

Data set [1] deals with T1, Prostaglandin E2 receptor EP1 subtype (Homo sapiens, UniProt P34995).
T1 sequence (P34995 whole entry): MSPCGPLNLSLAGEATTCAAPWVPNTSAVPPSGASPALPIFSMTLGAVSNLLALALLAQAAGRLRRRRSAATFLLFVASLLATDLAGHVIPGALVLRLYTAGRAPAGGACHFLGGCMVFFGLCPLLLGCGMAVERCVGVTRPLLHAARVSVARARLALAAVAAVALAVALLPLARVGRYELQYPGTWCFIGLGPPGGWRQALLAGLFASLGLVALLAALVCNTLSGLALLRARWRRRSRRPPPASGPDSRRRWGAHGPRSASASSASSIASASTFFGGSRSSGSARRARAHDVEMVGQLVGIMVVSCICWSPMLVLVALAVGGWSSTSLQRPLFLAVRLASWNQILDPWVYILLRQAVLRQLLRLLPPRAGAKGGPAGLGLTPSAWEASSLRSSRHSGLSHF
The data set can be described thus: Displacement of [3H]GW875240X from human prostanoid EP1 receptor expressed in CHO-K1 cells after 45 mins by topcount liquid scintillation counting. Format: cell-based. The gist of the method: (§1)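 Radioligand binding at the EP1 receptor. Either [3H]-GW875240X or [3H]-PGE2 is the displaced ligand. Values are pIC50, means of at least three experiments.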
Background: Loss of bound radioactivity is the signal in a displacement assay; it reports binding, not function.

The target of data set [2] is T1, Prostaglandin E2 receptor EP1 subtype. The data set can be described thus: Displacement of [3H]PGE2 from human prostanoid EP1 receptor expressed in CHO-K1 cells after 30 mins by topcount liquid scintillation counting. It counts as cell-based. In short, it runs like this:
as §1

A further data set relates to Brain. The data set can be described thus: Fraction unbound in brain of po dosed rat complete Freund's adjuvant-induced inflammatory pain model. Format: ADME, organism-based. The conditions noted are these: in vivo.
Data set [3] relates to Rattus norvegicus. The data set can be described thus: Analgesic activity in rat chronic joint pain model at 30 mg/kg, po bid. Format: functional, organism-based. Details: dose 30 mg/kg. In short, it runs like this:
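Rat joint pain model of chronic inflammatory pain. Oral dosing b.i.d. at 1, 3, 10 and 30 mg/kg, or at 0.3, 1, 3 and 10 mg/kg. Reversal of hypersensitivity is scored, with statistical significance testing, and ED50 is calculated.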

Data set [4] is described as follows: Drug level in blood of rat complete Freund's adjuvant-induced inflammatory pain model at 10 mg/kg, po after 1 hr. Format: ADME, organism-based. Set-up: dose 10 mg/kg, route oral. The conditions noted are these: read-out: Drug uptake. In short, it runs like this: (§2)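 Blood and brain samples are taken from CFA rats after oral dosing in 1% methylcellulose. Sampling is at 1 h post-dose, and at 3 h in the 5 mg/kg study. Concentrations are in µM or nM, n = 7 or n = 6 for blood and n = 3 for brain. The brain:blood ratio is calculated from the same rats.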

Data set [5] can be described thus: Solubility of the compound in simulated gastric fluid after 1 hr. It counts as physicochemical. The gist of the method: (§3)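 Solubility is measured after 1 h in water, SGF, FaSSIF and FeSSIF, in µg/mL.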
Data set [6] deals with Rattus norvegicus. The data set can be described thus: Analgesic activity in rat assessed as reversal of complete Freund's adjuvant-induced inflammatory pain at 10 mg/kg, po after 1 hr post dose. Format: functional. The gist of the method: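 Rat CFA inflammatory pain model. Oral dosing in 1% methylcellulose. Hypersensitivity reversal is read by weight bearing, at 1 h post-dose. The 5 mg/kg study was also read at 3 h. Dose-response groups were 3, 10 and 30 mg/kg, or 1, 3 and 10 mg/kg, with ED50 derived. Celecoxib at 10 mg/kg po served as the standard.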

Data set [7] can be described thus: Ratio of drug level in brain to blood in rat complete Freund's adjuvant-induced inflammatory pain model at 10 mg/kg, po after 1 hr. Format: ADME, organism-based. Set-up: dose 10 mg/kg, route oral. The conditions noted are these: read-out: BBR. In short, it runs like this: as §2
Data set [8] can be described thus: Solubility of the compound in fasted state simulated intestinal fluid after 1 hr. Format: physicochemical. In short, it runs like this: as §3
Data set [9] in a line: Blood clearance in rat at 1 mg/kg, iv. Format: ADME, organism-based. Set-up: dose 1 mg/kg, route intravenous.
Data set [10] can be described thus: Solubility of the compound in water after 1 hr. It counts as physicochemical. The gist of the method:
as §3

The nature of data set [11]: Volume of distribution at steady state in rat at 1 mg/kg, iv. Format: ADME, organism-based. Set-up: dose 1 mg/kg, route intravenous. The conditions noted are these: in vivo, read-out: Vdss.
A short description of data set [12]: Lipophilicity, log D of compound at pH 7.4 by shake flask method. Format: physicochemical. The conditions noted are these: buffer. In short, it runs like this:
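Log D is determined by the shake flask method at pH 7.4.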

Data set [13] can be described thus: Drug level in brain of rat complete Freund's adjuvant-induced inflammatory pain model at 10 mg/kg, po after 1 hr. It counts as ADME, organism-based. Set-up: dose 10 mg/kg, route oral. The conditions noted are these: read-out: Drug uptake. The gist of the method:
as §2

For the next data set, the system named is Liver microsomes. The data set can be described thus: Intrinsic clearance in human liver microsomes. It counts as ADME, Microsome. On the technique in general: Liver microsomes are a subcellular fraction often used to study metabolism.
The subject of the next data set is Blood. The data set can be described thus: Fraction unbound in blood of po dosed rat complete Freund's adjuvant-induced inflammatory pain model. The conditions noted are these: in vivo. Format: ADME, organism-based.
The nature of data set [14]: Half life in rat at 1 mg/kg, iv. Format: ADME, organism-based. Details: dose 1 mg/kg, route intravenous. The conditions noted are these: in vivo.

In turn, `Cc1cc(C(=O)O)nn1Cc1cc(Cl)cc2oc(C(C)C)cc12` had an IC50 in [1] of 251 nM.
Same read-out and setting: then `Cc1cc(C(=O)NCC(O)C(F)(F)F)nn1Cc1cc(Cl)cc2cc(-c3ccccc3)oc12` (stereo not given), with 25.1 nM; and `Cc1cc(C(=O)NC(C)C)nn1Cc1cc(Cl)cc2cc(-c3ccccc3)oc12`, with 10 nM.
For `Cc1cc(C(=O)O)nn1Cc1cc(Cl)cc2nc(C(C)C)cn12`, in data set [2], the IC50 was > 1000 nM.
For `Cc1cc(C(=O)O)nn1Cc1cc(Cl)cc2cc(-c3ccccc3)oc12`, the IC50 in data set [1] was 2 nM.
With `Cc1cc(C(=O)O)nn1Cc1cc(Cl)cc2cc(C(C)(C)C)oc12`, the IC50 in data set [1] is 63.1 nM.
As to `Cc1cc(C(=O)O)nn1Cc1cc(Cl)cn2nc(C(C)C)cc12`, the half-inhibitory concentration (IC50) in data set [1] was > 1000 nM.
Same read-out and setting: then `Cc1cc(C(=O)NCC2CCNCC2)nn1Cc1cc(Cl)cc2cc(-c3ccccc3)oc12`, with 20 nM.
For the molecule `Cc1cc(-c2nc3ccccc3[nH]2)nn1Cc1cc(Cl)cc2cc(C(C)C)oc12`, the IC50 in data set [2] was 50.1 nM.
For `Cc1cc(C(=O)NC2CC2)nn1Cc1cc(Cl)cc2cc(-c3ccccc3)oc12`, the IC50 in data set [1] was 5.01 nM.
In data set [2], `Cc1cc(C(=O)NN2CCCCC2)nn1Cc1cc(Cl)cc2cc(C(C)C)oc12` gave an IC50 of 100 nM.
With `Cc1cc(C(=O)NN2CCOCC2)nn1Cc1cc(Cl)cc2cc(-c3ccccc3)oc12`, the Fu in the data set with Brain was found to be 0.17%; in the data set with Blood, 0.662%. In the data set with Rattus norvegicus [3], the outcome was Active. Moreover, the concentration at 1 h in [4] is 2340 nM; in data set [13] it was 3.97 µM. For the same molecule, the results for the solubility at 1 h in data set [5], in data set [8] and in data set [10] were 227 µg/mL (≈ 503 µM), 382 µg/mL (≈ 847 µM) and 171 µg/mL (≈ 379 µM), respectively. Moreover, the Activity in the data set with Rattus norvegicus [6] came to 49%. In addition, in data set [7], the Kp at 1 h amounted to 1.7. For the same molecule, the clearance in [9] is 22 mL/min/kg. In addition, the Vd in data set [11] was found to be 3.5 L/kg. For the same molecule, the log distribution coefficient (logD) in [12] came to 3. This molecule also gave a CL in the data set on Liver microsomes of 1.1 mL/min/g. Besides, in [14], the half-life was 126 min. The half-maximal inhibitory concentration (IC50) in data set [1] is 10 nM.
In [2], `Cc1cc(C(=O)O)nn1Cc1cc(Cl)cn2cc(C(C)C)nc12` showed a concentration for half-maximal inhibition (IC50) of 501 nM.
On the same count and under the same terms, then `Cc1cc(C(=O)O)nn1Cc1cc(Cl)cn2cc(C(C)C)cc12`, with 126 nM.
In the case of `CCCc1cc2cc(Cl)cc(Cn3nc(C(=O)O)cc3C)c2o1`, the IC50 in [1] was 25.1 nM.

Broadly, the IC50 is the point on the concentration scale where inhibition reaches its midpoint. The low end stands for greater potency in that assay, the high end for weaker potency in that assay. The term solubility denotes the concentration that dissolves in the medium under given conditions. Low values mean a poorly soluble substance, high ones a readily soluble substance. The clearance is the volume of plasma or blood freed of the substance per unit of time. High values mean efficient removal, low ones inefficient removal. One may read the logD as lipophilicity at a set pH, counting ionised and neutral species. Low values mean a more hydrophilic compound, high ones a more lipophilic compound. Broadly, the half-life is the time needed for the level to fall by half in the phase considered. A lower half-life goes with rapid decline.
